17 compounds from ChEMBL document CHEMBL1135929, “Investigation of potential bioisosteric replacements for the carboxyl groups of peptidomimetic inhibitors of protein tyrosine phosphatase 1B: identification of a tetrazole-containing inhibitor with cellular activity” (J Med Chem, 2002) can be followed below.

SMILES strings stand for the structures.

The target in assay [1] is T1, Tyrosine-protein phosphatase non-receptor type 1 (Homo sapiens) (UniProt P18031).
T1 sequence (whole entry): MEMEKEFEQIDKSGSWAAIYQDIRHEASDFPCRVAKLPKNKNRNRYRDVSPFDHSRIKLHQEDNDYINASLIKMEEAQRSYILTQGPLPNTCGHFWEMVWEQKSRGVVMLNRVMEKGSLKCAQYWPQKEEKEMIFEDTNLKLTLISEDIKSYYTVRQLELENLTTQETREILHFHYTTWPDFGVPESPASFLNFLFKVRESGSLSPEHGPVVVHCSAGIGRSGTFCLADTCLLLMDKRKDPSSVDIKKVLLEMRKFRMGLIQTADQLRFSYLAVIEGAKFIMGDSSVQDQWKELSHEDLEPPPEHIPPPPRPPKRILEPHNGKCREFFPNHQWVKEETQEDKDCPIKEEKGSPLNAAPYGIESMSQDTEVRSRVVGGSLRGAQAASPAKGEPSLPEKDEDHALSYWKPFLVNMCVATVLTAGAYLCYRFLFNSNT
The experiment in a line: Percent inhibition against Protein-tyrosine phosphatase 1B at a 1 uM concentration.

The target of assay [2] is T1, Tyrosine-protein phosphatase non-receptor type 1 (Homo sapiens). In words: Percent inhibition against Protein-tyrosine phosphatase 1B at a 10 uM concentration.
For assay [3], the target named is Receptor-type tyrosine-protein phosphatase F (Homo sapiens) (UniProt P10586). In words: Percent inhibition against Protein-tyrosine phosphatase Lar at 100 uM. In a few lines:
(§1)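 For specificity screening, recombinant purified LAR and SHP-2 were each tested with compound at 100 µM, reported as % inhibition.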

The species entered for assay [4] is Rattus norvegicus. The experiment in a line: Effect of compound (100 µM) on insulin (10 nM)-stimulated 2-deoxyglucose (2-DOG) uptake into L6 myocytes.
Assay [5] concerns the target T2, Tyrosine-protein phosphatase non-receptor type 11 (Homo sapiens) (UniProt Q06124).
T2 sequence (whole entry): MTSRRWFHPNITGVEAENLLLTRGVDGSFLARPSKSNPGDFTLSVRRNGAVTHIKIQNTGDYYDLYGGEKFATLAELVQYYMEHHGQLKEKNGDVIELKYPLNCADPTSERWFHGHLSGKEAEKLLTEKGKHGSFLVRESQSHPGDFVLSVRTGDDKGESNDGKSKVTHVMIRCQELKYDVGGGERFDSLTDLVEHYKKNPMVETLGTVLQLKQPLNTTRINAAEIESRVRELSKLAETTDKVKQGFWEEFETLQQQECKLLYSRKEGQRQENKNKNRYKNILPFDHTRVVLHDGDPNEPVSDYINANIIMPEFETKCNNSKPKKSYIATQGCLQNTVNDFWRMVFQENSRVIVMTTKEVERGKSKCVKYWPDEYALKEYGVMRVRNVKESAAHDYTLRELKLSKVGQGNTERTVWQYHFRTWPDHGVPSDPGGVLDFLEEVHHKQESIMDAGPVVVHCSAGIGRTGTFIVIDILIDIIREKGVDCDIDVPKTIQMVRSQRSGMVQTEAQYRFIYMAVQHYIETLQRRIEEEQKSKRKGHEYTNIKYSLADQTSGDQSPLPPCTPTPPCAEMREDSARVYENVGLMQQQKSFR
In words: Percent inhibition against Tyrosine phosphatase SHP2 at 100 uM. In a few lines:
as §1

The target in assay [6] is T3, Tyrosine-protein phosphatase non-receptor type 1 (Homo sapiens, UniProt P18031).
T3 sequence (P18031 whole entry): T1 sequence (whole entry)
The experiment in a line: Inhibitory constant against Protein-tyrosine phosphatase 1B. In short, it runs like this:
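Competitive inhibition of PTP1B was measured with pNPP as substrate. V vs S data were collected at various inhibitor concentrations, and Ki was computed by the Cornish-Bowden direct linear method.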

The species named for assay [7] is Rattus norvegicus. In words: Effect on basal uptake without insulin into intact cells (L6 myocytes), to that of control cells. It counts as functional, cell-based.
Assay [8] has as its target T1, Tyrosine-protein phosphatase non-receptor type 1 (Homo sapiens). In words: Percent inhibition against Protein-tyrosine phosphatase 1B at a 100 uM concentration. In a few lines: (§2)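 PTP1B inhibition was read as pNPP hydrolysis, with compound at a single fixed concentration and activity given as % inhibition. Some entries were measured on PTP1, the rat homologue of PTP1B.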

In assay [9] the target is T3, Tyrosine-protein phosphatase non-receptor type 1. The experiment in a line: Inhibition constant of compound against Protein-tyrosine phosphatase 1B.
In assay [10] the target is T4, Tyrosine-protein phosphatase non-receptor type 1 (Rattus norvegicus) (UniProt P20417).
T4 sequence (whole entry): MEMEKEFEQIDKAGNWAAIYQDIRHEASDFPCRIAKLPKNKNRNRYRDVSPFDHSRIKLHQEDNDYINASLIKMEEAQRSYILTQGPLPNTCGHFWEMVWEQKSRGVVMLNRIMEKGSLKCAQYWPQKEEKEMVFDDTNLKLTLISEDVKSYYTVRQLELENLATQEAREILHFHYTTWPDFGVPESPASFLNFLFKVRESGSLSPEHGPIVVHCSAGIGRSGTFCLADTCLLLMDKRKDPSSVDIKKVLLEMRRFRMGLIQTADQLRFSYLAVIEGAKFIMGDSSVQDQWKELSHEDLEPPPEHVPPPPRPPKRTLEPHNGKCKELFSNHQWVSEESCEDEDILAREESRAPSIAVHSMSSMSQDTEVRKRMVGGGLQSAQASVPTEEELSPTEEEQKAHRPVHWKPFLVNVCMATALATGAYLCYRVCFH
In words: Percent inhibition of compound against Protein-tyrosine phosphatase 1B at a 100 uM concentration. In short, it runs like this:
as §2

The target in assay [11] is Tyrosine-protein phosphatase non-receptor type 11 (SHP-2) (Homo sapiens) (UniProt Q06124). The experiment in a line: Percent inhibition of compound against Tyrosine phosphatase SHP2 at 100 uM.
For assay [12], the target named is Receptor-type tyrosine-protein phosphatase F (Homo sapiens) (UniProt P10586). The experiment in a line: Percent inhibition of compound against Protein-tyrosine phosphatase Lar at 100 uM. In short, it runs like this:
as §1

Sequence of Receptor-type tyrosine-protein phosphatase F (Homo sapiens) (P10586 whole entry): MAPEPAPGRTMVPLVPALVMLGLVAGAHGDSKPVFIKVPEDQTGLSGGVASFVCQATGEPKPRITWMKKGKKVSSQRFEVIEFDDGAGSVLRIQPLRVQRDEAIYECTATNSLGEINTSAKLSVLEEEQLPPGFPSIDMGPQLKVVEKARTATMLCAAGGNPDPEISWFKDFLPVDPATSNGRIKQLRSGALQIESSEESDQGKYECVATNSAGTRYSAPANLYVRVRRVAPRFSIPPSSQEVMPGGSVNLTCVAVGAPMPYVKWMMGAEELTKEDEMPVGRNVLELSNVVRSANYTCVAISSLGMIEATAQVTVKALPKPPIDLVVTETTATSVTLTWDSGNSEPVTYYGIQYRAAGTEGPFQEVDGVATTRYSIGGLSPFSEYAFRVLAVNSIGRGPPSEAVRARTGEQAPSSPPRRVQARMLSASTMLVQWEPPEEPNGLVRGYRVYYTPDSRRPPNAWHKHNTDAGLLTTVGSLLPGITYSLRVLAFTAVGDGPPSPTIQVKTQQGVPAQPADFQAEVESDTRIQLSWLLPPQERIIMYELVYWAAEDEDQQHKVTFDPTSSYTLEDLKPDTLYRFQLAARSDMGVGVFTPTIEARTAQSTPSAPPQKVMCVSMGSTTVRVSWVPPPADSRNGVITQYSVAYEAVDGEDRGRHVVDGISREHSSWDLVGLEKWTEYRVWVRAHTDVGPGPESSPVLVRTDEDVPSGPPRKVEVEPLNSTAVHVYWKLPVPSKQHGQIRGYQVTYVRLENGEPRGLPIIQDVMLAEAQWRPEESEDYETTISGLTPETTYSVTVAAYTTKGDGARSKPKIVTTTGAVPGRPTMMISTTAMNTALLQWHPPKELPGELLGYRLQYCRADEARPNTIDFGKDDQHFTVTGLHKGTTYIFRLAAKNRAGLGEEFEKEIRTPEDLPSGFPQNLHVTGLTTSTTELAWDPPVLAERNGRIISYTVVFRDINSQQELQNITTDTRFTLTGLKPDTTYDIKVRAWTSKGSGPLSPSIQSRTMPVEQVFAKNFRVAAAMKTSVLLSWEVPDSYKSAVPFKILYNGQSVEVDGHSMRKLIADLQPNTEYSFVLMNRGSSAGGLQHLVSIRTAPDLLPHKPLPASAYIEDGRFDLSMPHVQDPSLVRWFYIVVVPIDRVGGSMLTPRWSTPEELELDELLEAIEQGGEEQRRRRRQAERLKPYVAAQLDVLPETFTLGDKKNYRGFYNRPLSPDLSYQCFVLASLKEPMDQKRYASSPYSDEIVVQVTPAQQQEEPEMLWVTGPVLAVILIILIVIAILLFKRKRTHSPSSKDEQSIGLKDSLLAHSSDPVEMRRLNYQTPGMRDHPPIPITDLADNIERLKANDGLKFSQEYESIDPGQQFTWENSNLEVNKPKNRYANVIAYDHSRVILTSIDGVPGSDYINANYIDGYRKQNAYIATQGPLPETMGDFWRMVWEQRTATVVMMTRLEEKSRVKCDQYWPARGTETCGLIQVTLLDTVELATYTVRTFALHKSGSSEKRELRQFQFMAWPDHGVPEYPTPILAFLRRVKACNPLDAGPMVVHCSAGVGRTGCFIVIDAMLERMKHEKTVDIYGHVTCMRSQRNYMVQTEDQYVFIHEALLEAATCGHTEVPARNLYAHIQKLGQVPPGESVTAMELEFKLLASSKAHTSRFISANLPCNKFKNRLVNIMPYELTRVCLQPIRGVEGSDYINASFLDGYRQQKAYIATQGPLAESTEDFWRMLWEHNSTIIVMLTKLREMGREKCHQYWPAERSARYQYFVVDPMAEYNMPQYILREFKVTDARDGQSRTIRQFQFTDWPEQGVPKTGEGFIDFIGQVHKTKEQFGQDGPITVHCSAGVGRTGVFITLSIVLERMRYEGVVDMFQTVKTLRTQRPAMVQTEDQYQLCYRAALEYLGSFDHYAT

The term inhibition denotes the change of the read-out against control, counted positive when it falls. For orientation: Ki means a dissociation constant, usually derived from enzyme kinetics or from competition with a known ligand. The low end stands for higher affinity, the high end for lower affinity. As for `CCCCCNC(=O)[C@H](Cc1ccc(OCC(=O)O)c(-c2nn[nH]n2)c1)NC(=O)[C@H](Cc1ccccc1)NC(=O)OC(C)(C)C`, the inhibition stood at 27% in [1]; 77% in assay [2]; 0% in assay [3]; 1% in [5]; 97% in [8]. Further, the results for the Uptake in the assay listed under Rattus norvegicus [4] and in the assay filed under Rattus norvegicus [7] were 147% and 99%, respectively. The affinity in [6] corresponds to a Ki of 2000 nM.
In the case of `CCCCCNC(=O)C(Cc1ccc(OCC(=O)O)c(C(=O)O)c1)NC(=O)CCC(=O)O` (stereo unspecified), the Ki in assay [9] was 6500 nM. Besides, the inhibition in assay [3] stood at 0%; in [5] it was 5%.
Take `CCCCCNC(=O)C(Cc1ccc(OCC(=O)O)c(C#N)c1)NC(=O)CCC(=O)O` (stereo unspecified): the inhibition was 0% in assay [3], 0% in assay [5] and 4% in [8].
For the compound `CCCCCNC(=O)[C@H](Cc1ccc(OCC(N)=O)c(C(=O)O)c1)NC(=O)[C@H](Cc1ccccc1)NC(=O)OC(C)(C)C`, the inhibition in [1], in [2], in assay [3], in [5] and in assay [8] was 0% each time.
In the case of `CCCCCNC(=O)[C@H](Cc1ccc(OCC(=O)O)c(-c2cc(O)no2)c1)NC(=O)[C@H](Cc1ccccc1)NC(=O)OC(C)(C)C`, the inhibition amounted to 1% in assay [1], 1% in assay [2], 0% in [3] and 9% in [8].
`CCCCCNC(=O)C(Cc1ccc(OCCO)c(C(=O)O)c1)NC(=O)CCC(=O)O` (stereo unspecified): the values for the inhibition in [3], in [5] and in assay [8] were 0%, 0% and 4%, respectively.
Regarding `CCCCCNC(=O)[C@H](Cc1ccc(OCc2nn[nH]n2)c(C(=O)O)c1)NC(=O)[C@H](Cc1ccccc1)NC(=O)OC(C)(C)C`, the inhibition in [1] was 1%; in assay [2], 3%; in assay [3], 0%; in [5], 5%; in [8], 17%.
Take `CCCCCNC(=O)C(Cc1ccc2c(c1)OCCOC2=O)NC(=O)CCC(=O)O` (stereo unspecified): the inhibition in assay [3] turned out to be 0%; in assay [5] it was 0%; in [8] it was 1%.
Take `CCCCCNC(=O)C(Cc1ccc(OCC(=O)O)c(C(C)=O)c1)NC(=O)CCC(=O)O` (stereo unspecified): the inhibition in [10] is 8%; in assay [11], 1%; in [12] it was -2%.
With `CCCCCNC(=O)[C@H](Cc1ccc(OCC(=O)OC)c(C(=O)O)c1)NC(=O)[C@H](Cc1ccccc1)NC(=O)OC(C)(C)C`, the inhibition in assay [1] was 3%; in assay [2], 5%; in assay [3] it was 0%; in assay [5] it was 0%; in [8], 25%.
With `CCCCCNC(=O)[C@H](Cc1ccc(OCC(=O)O)c(CCC(=O)O)c1)NC(=O)[C@H](Cc1ccccc1)NC(=O)OC(C)(C)C`, the inhibition turned out to be 3% in assay [1]; 4% in assay [2]; 13% in assay [3]; 1% in [5]; 18% in assay [8].
As for `CCCCCNC(=O)[C@H](Cc1ccc(OCC(=O)NO)c(C(=O)O)c1)NC(=O)[C@H](Cc1ccccc1)NC(=O)OC(C)(C)C`, the inhibition in [1] worked out at 6%; in [2] it was 8%; in [3] it was 1%; in assay [5] it was 4%; in [8], 30%.
As to `CCCCCNC(=O)[C@H](Cc1ccc(OCC(=O)O)c(C(=O)O)c1)NC(=O)[C@H](Cc1ccccc1)NC(=O)OC(C)(C)C`, the inhibition in assay [1] came out at 30%; in assay [2], 78%; in assay [3], 0%; in assay [5], 2%; in [8], 97%. Further, the Ki in assay [6] is 2000 nM.
For `CCCCCNC(=O)[C@H](Cc1ccc(OCC(=O)O)c(C(=O)NO)c1)NC(=O)[C@H](Cc1ccccc1)NC(=O)OC(C)(C)C`, the inhibition in assay [1] is 5%; in assay [2], 13%; in assay [3], 3%; in [5] it was 6%; in assay [8], 54%.
Consider `CCCCCNC(=O)[C@H](Cc1ccc(OCC(=O)O)c(C(=O)OC)c1)NC(=O)[C@H](Cc1ccccc1)NC(=O)OC(C)(C)C`, for which the inhibition was 3% in [1]; 2% in [2]; 0% in assay [3]; 0% in assay [5]; 4% in assay [8].
For the compound `CCCCCNC(=O)C(Cc1ccc(OCC#N)c(C(=O)O)c1)NC(=O)CCC(=O)O` (stereo unspecified), the inhibition was determined as 0% in assay [3], 0% in assay [5] and 3% in assay [8].
For the compound `CCCCCNC(=O)[C@H](Cc1ccc(OCC(=O)O)c(C#CC(=O)O)c1)NC(=O)[C@H](Cc1ccccc1)NC(=O)OC(C)(C)C`, the inhibition in assay [1] is 1%; in [2] it was 3%; in assay [3], 1%; in [5] it was 1%; in assay [8], 16%.
